Experimental data: ChEMBL document CHEMBL1142491, “Linking bisphosphonates to the free amino groups in fluoroquinolones: preparation of osteotropic prodrugs for the prevention of osteomyelitis” (J Med Chem, 2008)
In brackets after ≈: the same amount, converted by molar mass. Activity calls are given as the source filed them. No cut-off for these calls is given here.

What was measured:
Staphylococcus aureus [1] = test: Antibacterial activity against Staphylococcus aureus ATCC 13709 after 24 hrs by microdilution method; type: functional; settings: ATCC 13709, 24 h
Summary of the method: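 MIC by broth microdilution per CLSI guidelines (M7 A7) against S. aureus ATCC 13709.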

Bone = test: Binding affinity to bone assessed as drug level bound to cattle bone meal powder by fluorescence assay; type: tissue-based; set-up: concentration or dose not given beside the values; settings: Bos taurus; Bone element
Summary of the method: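 Compound dissolved in PBS, added at 1 mg/mL final to bone meal powder slurry (10 mg/mL in PBS), 37 °C for 1 h. Spun 13 000 rpm 2 min. Bound amount taken as input minus amount in supernatant, measured by fluorescence. Limit of detection 0.01%.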

[2] = Stability in phosphate buffer saline assessed as amount of parent drug released from cattle bone meal powder over 24 hrs; type: ADME
Summary of the method: (§1)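 Washed bone powder carrying bound prodrug resuspended in PBS or 50% (v/v in PBS) human or rat serum, 24 h at 37 °C, then centrifuged. Supernatant extracted with 5 volumes methanol (15 min vortex), spun, dried, redissolved in PBS. Released fluoroquinolone quantified by fluorescence. Limit of detection 0.01%.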

Serum [3] = test: Stability in 50% rat serum assessed as amount of parent drug released from cattle bone meal powder over 24 hrs; type: ADME, cell-free; summary of the method: as §1
Serum [4] = test: Stability in 50% human serum assessed as amount of parent drug released from cattle bone meal powder over 24 hrs; type: ADME, cell-free; summary of the method: as §1
Staphylococcus aureus [5] = test: Protective effect against Staphylococcus aureus ATCC 13709-induced bone infection in CD rat at 24 mg/kg, iv administered as single dose 1 day before bacterial challenge; type: functional, organism-based; set-up: dose 24 mg/kg
Summary of the method: (§2)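 S. aureus ATCC 13709 inoculum from frozen stock. Rats given intratibial 5% sodium morrhuate then about 5 × 10^5 CFU. Single IV bolus in saline, at the stated time relative to infection. Sacrificed 24 h post-infection. Tibiae milled and plated; mean log CFU/g bone ± SD. Detection limit 2 log CFU/g. Dunnett's test vs untreated, P<0.05.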

Staphylococcus aureus [6] = test: Protective effect against Staphylococcus aureus ATCC 13709-induced bone infection in CD rat at 10 mg/kg, iv administered as single dose 1 hr after bacterial challenge; type: functional, organism-based; set-up: dose 10 mg/kg; summary of the method: as §2
Staphylococcus aureus [7] = test: Protective effect against Staphylococcus aureus ATCC 13709-induced bone infection in CD rat at 42 mg/kg, iv administered as single dose 2 days before bacterial challenge; type: functional, organism-based; set-up: dose 42 mg/kg; summary of the method: as §2
Staphylococcus aureus [8] = test: Protective effect against Staphylococcus aureus ATCC 13709-induced bone infection in CD rat at 20.8 mg/kg, iv administered as single dose 1 day before bacterial challenge; type: functional, organism-based; set-up: dose 20.8 mg/kg; summary of the method: as §2
Staphylococcus aureus [9] = test: Protective effect against Staphylococcus aureus ATCC 13709-induced bone infection in CD rat at 20 mg/kg, iv administered as single dose 2 days before bacterial challenge; type: functional, organism-based; set-up: dose 20 mg/kg; summary of the method: as §2

Row | MIC (Staphylococcus aureus [1]) | Activity (Bone) | Activity [2] | Activity (Serum [3]) | Activity (Serum [4]) | Structure (SMILES) | Activity (Staphylococcus aureus [5]) | Activity (Staphylococcus aureus [6]) | Activity (Staphylococcus aureus [7]) | Activity (Staphylococcus aureus [8]) | Activity (Staphylococcus aureus [9])
1 | > 4 µg/mL | 99.9% | 0.01% | 0.01% | 0.01% | COc1c(N2C[C@@H]3CCCN(C(=O)CC(P(=O)(O)O)P(=O)(O)O)[C@@H]3C2)c(F)cc2c(=O)c(C(=O)O)cn(C3CC3)c12 | inactive |  |  |  | 
2 | > 4 µg/mL | 88.4% | 0.7% | 0.7% | 0.9% | COc1c(N2CCN(C(=O)OC(C)OC(=O)CCCC(P(=O)(O)O)P(=O)(O)O)C(C)C2)c(F)cc2c(=O)c(C(=O)O)cn(C3CC3)c12 (configuration not stated) |  |  |  |  | 
3 | > 4 µg/mL | 0.01% |  |  |  | COc1c(N2CCN(C(=O)CC(C)(C)c3cc(P(=O)(O)CP(=O)(O)O)ccc3OP(=O)(O)O)C(C)C2)c(F)cc2c(=O)c(C(=O)O)cn(C3CC3)c12 (configuration not stated) |  |  |  |  | 
4 | > 4 µg/mL | 93.9% | 1.2% | 1.4% | 1.8% | COc1c(N2C[C@@H]3CCCN(C(=O)OC(C)OC(=O)CCCC(=O)NC(P(=O)(O)O)P(=O)(O)O)[C@@H]3C2)c(F)cc2c(=O)c(C(=O)O)cn(C3CC3)c12 (some centres not stated) |  |  |  |  | 
5 | > 4 µg/mL | 76% | 0.8% | 6.1% | 3.6% | COc1c(N2CCN(C(=O)CC(C)(C)c3cc(P(=O)(O)CP(=O)(O)O)ccc3OC(=O)C(C)C)C(C)C2)c(F)cc2c(=O)c(C(=O)O)cn(C3CC3)c12 (configuration not stated) |  |  |  |  | 
6 | < 0.12 µg/mL | 63.7% | 7.5% | 30% | 22.8% | COc1c(N2CCN(Cc3oc(=O)oc3-c3ccc(P(=O)(O)CP(=O)(O)O)cc3)C(C)C2)c(F)cc2c(=O)c(C(=O)O)cn(C3CC3)c12 (configuration not stated) |  |  |  |  | 
7 | > 4 µg/mL | 94.3% | 1.5% | 1.8% | 2.4% | COc1c(N2CCN(C(=O)OC(C)OC(=O)CCCC(=O)NC(P(=O)(O)O)P(=O)(O)O)C(C)C2)c(F)cc2c(=O)c(C(=O)O)cn(C3CC3)c12 (configuration not stated) |  |  |  |  | 
8 | 0.5 µg/mL (≈ 0.736 µM) | 86.4% | 13.4% | 25.4% | 21.2% | COc1c(N2CCN(C(=O)OCOC(=O)CCC(P(=O)(O)O)P(=O)(O)O)C(C)C2)c(F)cc2c(=O)c(C(=O)O)cn(C3CC3)c12 (configuration not stated) |  |  | Active |  | 
9 | > 4 µg/mL | 36.6% | 5.4% | 6.2% | 3.7% | COc1c(N2CCN(C(=O)CC(C)(C)c3cc(P(=O)(O)CP(=O)(O)O)ccc3OC(C)=O)C(C)C2)c(F)cc2c(=O)c(C(=O)O)cn(C3CC3)c12 (configuration not stated) |  |  |  |  | 
10 | > 4 µg/mL | 99.6% | 0.01% | 0.01% | 0.01% | O=C(O)c1cn(C2CC2)c2cc(N3CCN(CC(P(=O)(O)O)P(=O)(O)O)CC3)c(F)cc2c1=O |  |  |  |  | 
11 | > 4 µg/mL | 92.2% | 0.01% | 0.01% | 0.01% | COc1c(N2C[C@@H]3CCCN(CC(P(=O)(O)O)P(=O)(O)O)[C@@H]3C2)c(F)cc2c(=O)c(C(=O)O)cn(C3CC3)c12 |  |  |  |  | 
12 | 0.12 µg/mL (≈ 0.162 µM) | 94.7% | 2.3% | 4.2% | 4.3% | COc1c(N2CCN(CCC(=O)c3ccc(OCCCC(P(=O)(O)O)P(=O)(O)O)cc3)C(C)C2)c(F)cc2c(=O)c(C(=O)O)cn(C3CC3)c12 (configuration not stated) |  |  |  | Active | 
13 | > 4 µg/mL | 98.2% | 0.01% | 0.01% | 0.01% | COc1c(N2CCN(C(=O)CC(P(=O)(O)O)P(=O)(O)O)C(C)C2)c(F)cc2c(=O)c(C(=O)O)cn(C3CC3)c12 (configuration not stated) |  |  |  |  | 

Row | Structure (SMILES) | MIC (Staphylococcus aureus [1]) | Activity (Bone) | Activity [2] | Activity (Serum [3]) | Activity (Serum [4]) | Activity (Staphylococcus aureus [5]) | Activity (Staphylococcus aureus [6]) | Activity (Staphylococcus aureus [7]) | Activity (Staphylococcus aureus [8]) | Activity (Staphylococcus aureus [9])
14 | O=C(O)c1cn(C2CC2)c2cc(N3CCNCC3)c(F)cc2c1=O [CIPROFLOXACIN] |  | 0.01% |  |  |  |  |  |  |  | 
15 | COc1c(N2C[C@@H]3CCCN[C@@H]3C2)c(F)cc2c(=O)c(C(=O)O)cn(C3CC3)c12 [MOXIFLOXACIN] | 0.03 µg/mL (≈ 0.0747 µM) | 0.01% |  |  |  |  | Active |  |  | 
16 | COc1c(N2CCNC(C)C2)c(F)cc2c(=O)c(C(=O)O)cn(C3CC3)c12 (configuration not stated) [GATIFLOXACIN] | 0.06 µg/mL (≈ 0.16 µM) | 0.01% |  |  |  |  |  |  |  | inactive
